# High-throughput results (PubChem)
# Shown are actives, neighbours in structure and some others; about 2.3% of the full set was active somewhere.
# ASAP1 inh: inhibitors of human ASAP1 ArfGAP activity. Q9ULH1. ASAP1-stimulated ARF1 GTP hydrolysis, GDP FP detection. inhibition, % at 16.5 µM. actives 0.19% (n = 360,000); in the data active = inhibition above about 25%
# ARFGAP1 inhibitor: inhibits rat ARF GTPase activating protein 1 | Q62848 | Arfgap1-stimulated ARF1 GTP hydrolysis, GDP FP detection | inhibition, % at 16.5 µM | actives 0.26% (n = 360,000) | AID 651572;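 active = inhibition above a per-plate limit, mean inhibition of low control wells plus 3 SD, cut at about 25% in these data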
# Target sequence (Q62848 1-136 limits assumed): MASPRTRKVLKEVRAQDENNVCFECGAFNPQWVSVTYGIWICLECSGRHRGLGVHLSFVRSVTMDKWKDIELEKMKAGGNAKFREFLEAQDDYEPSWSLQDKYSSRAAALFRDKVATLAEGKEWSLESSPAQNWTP
#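 system = rat Arfgap1 catalytic domain, aa 1-136 | technique = FP, GDP Alexa 633 tracer displaced from anti-GDP antibody, 620/688 nm | compound = one concentration, 16.5 µM, DMSO 1.26% | medium = HEPES-based buffer, pH 7.5 | timing = compound-enzyme preincubation 20 min, reaction 120 min, detection 60 min, 25 °C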
# HGIII-sPLA2 inh: Inhibits HGIII-sPLA2 liposome hydrolysis, primary screen | QFRET BODIPY PC-A2 liposome hydrolysis, fluorescence | inhibition, % at 12.2 µM | actives 0.56% (n = 370,000);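 active = inhibition above mean plus 3 SD of compounds lying within the high and low control bounds, cut at about 19% in these data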
# Target sequence (Q9NZ20 whole entry, looked up): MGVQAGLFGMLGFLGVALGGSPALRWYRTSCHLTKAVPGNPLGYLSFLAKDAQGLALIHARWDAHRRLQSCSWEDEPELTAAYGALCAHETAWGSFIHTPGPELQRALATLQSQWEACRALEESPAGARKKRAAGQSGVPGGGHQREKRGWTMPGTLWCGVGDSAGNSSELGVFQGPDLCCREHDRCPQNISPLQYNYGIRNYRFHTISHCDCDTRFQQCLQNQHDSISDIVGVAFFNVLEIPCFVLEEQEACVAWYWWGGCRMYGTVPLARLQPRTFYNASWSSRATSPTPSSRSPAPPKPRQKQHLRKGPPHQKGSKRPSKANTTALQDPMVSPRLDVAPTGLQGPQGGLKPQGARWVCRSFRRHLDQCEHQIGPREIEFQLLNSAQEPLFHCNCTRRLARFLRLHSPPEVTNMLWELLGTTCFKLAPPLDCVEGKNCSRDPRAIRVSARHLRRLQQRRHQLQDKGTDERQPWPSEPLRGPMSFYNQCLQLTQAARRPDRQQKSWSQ
# Calb FLC: affects C. albicans growth with fluconazole; C. albicans CaCi-2 + fluconazole, Alamar Blue growth, 48 h; growth inhibition, % (concentration not given with the values); actives 0.57% (n = 300,000); AID 1979;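 active = growth inhibition above about 58% in most replicates, limit read from the data, passing the limit was not always enough; inconclusive = exactly half the replicates above a set limit; inactive = most replicates below a set limit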;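 note: all wells also contain fluconazole at 8 µg/ml as a sub-toxic cotreatment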
# SKKanGAS inh: blocks kanamycin growth of S. pyogenes SKKanGAS strain | BacTiter-Glo, 6 h | inhibition, % at 7.5 µM | actives 1.3% (n = 300,000);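 active = mean replicate score, as percent of positive control median, at least 50; inconclusive = mean below 50 but one replicate at or above 50; inactive = mean and every replicate below 50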;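 note: strain carries kanamycin resistance gene driven by streptokinase promoter and grows in 40 µg/ml kanamycin; loss of luminescence reflects streptokinase promoter inhibition or plain growth inhibition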
# ASAP1 GAP conf: confirmation of human ASAP1 inhibitors; inhibition, % at 16.5 µM; ASAP1-stimulated Arf1 GTPase, GDP fluorescence polarization; actives 37% (n = 620); shares compounds with ASAP1 inh;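 active = mean inhibition over triplicates exceeds the hit threshold derived for the earlier primary screening run, cut at about 25% in these data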
# ARFGAP1 confirm: rat ARFGAP1 inhibition, confirmed; shares compounds with ARFGAP1 inhibitor; ARFGAP1-stimulated ARF1 GTP hydrolysis, GDP tracer FP; inhibition, % at 16.5 µM; actives 30% (n = 890); AID 651608;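 active = average inhibition over triplicates above the hit cutoff set in the earlier primary screen, cut at about 25% in these data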
# Numbers stand for hits; n = inactive; u = inconclusive; x = no result given.
SMILES,ASAP1 inh,ARFGAP1 inhibitor,HGIII-sPLA2 inh,Calb FLC,SKKanGAS inh,ASAP1 GAP conf,others
Cc1c(OCC(=O)NCc2ccccn2)ccc2c(-c3ccccc3)cc(=O)oc12,n,n,n,n,n,x,
C=CCNc1nc(NCCCN2CCCC2=O)c2sc(-c3ccccc3)cc2n1,38,60,n,x,x,n,ARFGAP1 confirm=n
COc1ccc(C(=O)Nc2ccc3c(c2)C(=O)c2ccccc2C3=O)cc1OC,27.1,n,n,n,n,40.0,
CC(C)c1onc(C(=O)NCCc2ccccc2)c1[N+](=O)[O-],n,n,n,n,n,x,
Cc1sc2nc(COC(=O)CNC(=O)c3ccc(F)cc3Cl)[nH]c(=O)c2c1C,x,x,n,x,x,x,
COc1ccc(-n2nnc3c(=O)n(CC(=O)Nc4ccc5c(c4)OCCO5)cnc32)cc1OC,108.3,n,n,n,n,72.9,
COc1ccc(/C=N/Nc2cc(N3CCOCC3)ncn2)c(OC)c1,n,n,n,n,n,x,
CCCCC(=O)Nc1cccc(C(=O)N/N=C/c2ccc(OC)cc2OC)c1,25.9,n,n,n,n,n,
COC(=O)c1c(C)nc2ccccc2c1-c1ccccc1,n,n,n,n,n,x,
CC(C)N(C)c1ncnc2c1ncn2[C@H]1CN(Cc2ccc(-c3ccccc3)cc2)C[C@@H](CO)O1,n,n,n,x,x,x,
COc1ccc(S(=O)(=O)N2CCc3ccccc32)cc1C(=O)OCC(=O)c1c(N)n(C)c(=O)n(C)c1=O,26,n,n,n,n,n,
COc1ccc(OC)c(NC(=O)c2cc3n(n2)C(C(F)(F)F)CC(c2ccc4c(c2)OCO4)N3)c1 (stereo unspecified),n,n,n,n,n,x,
CCc1nc(SCC(=O)N2CCCCCC2)c2c(=O)n(C)c(=O)n(C)c2n1,n,n,n,n,n,x,
CNC(=S)NNC(=O)c1ccccc1Cl,n,n,n,n,n,x,
COc1ccc(C2C(C(=O)c3ccccc3)N3c4ccccc4C=CC3C2[N+](=O)[O-])cc1 (stereo unspecified),29,27,n,x,x,n,ARFGAP1 confirm=n
Cc1cc2c(nc1C)CCCN2Cc1ccccc1C(F)(F)F,n,n,n,x,x,x,
O=C(NCc1ccccc1)[C@@H]1CCCN1C(=O)[C@H]1CCCN1C(=O)c1ccc(F)cc1,n,n,n,x,x,x,
CC1CC(C)CN(C(=O)c2cccc(N3C(=O)c4ccccc4C3=O)c2)C1 (stereo unspecified),25,n,n,x,x,n,
CC(C)(N[C@@H](Cc1c[nH]c2ccccc12)C(=O)NCCc1c[nH]c2ccccc12)C(=O)NC1CCCCC1,x,x,n,x,x,x,
O=C(Nc1cccc(-c2csc(Nc3ccc(Cl)cc3)n2)c1)c1ccccc1,26.2,n,n,n,91.4,26.1,
COc1ccc([C@H]2CN(c3ccc(OC)cc3)C(=O)[C@@H]2CC(=O)Nc2ccccc2)cc1,28,n,n,x,x,n,
Oc1ccc(/C=N/N(c2ccccc2)c2ccccc2)cc1O,n,n,n,n,n,x,
CNC(=O)C(=O)Nc1ccc2c(c1)N(S(=O)(=O)c1cccs1)CCC2,29,n,n,n,n,n,
Clc1ccc(Cn2cc(/C=N/n3cnnc3)c3ccccc32)c(Cl)c1,44,60,n,u,n,51,ARFGAP1 confirm=77
COc1ccc(/C=C2\C(=O)NC(=S)N2C(=O)c2ccc(F)cc2)cc1,24.9,n,n,n,n,n,
SMILES,ASAP1 inh,ARFGAP1 inhibitor,HGIII-sPLA2 inh,Calb FLC,SKKanGAS inh,ASAP1 GAP conf,others
Cc1ccccc1Cn1cc(COC(=O)Nc2ccc(F)cc2)nn1,x,x,n,x,x,x,
COC(=O)c1ccc(NC(=O)c2ccc(NC(=O)c3ccco3)cc2)cc1,26,39,n,n,n,38,ARFGAP1 confirm=52
CCN=C1NC(CCc2ccccc2)C(C(=O)OC)=C(C)N1Cc1ccc(C(F)(F)F)cc1 (stereo unspecified),n,n,n,x,x,x,
COc1cc(/C=C/c2nc(-c3ccccc3O)n[nH]2)cc(OC)c1OC,25.4,n,n,n,n,31.0,
Cc1ccc(C2=NC(=O)/C(=C/c3cc(O)c(O)c(Br)c3)S2)cc1,30.5,n,n,x,x,69.0,
COc1cc(/C=C/C(=O)O)ccc1O,n,n,n,n,n,x,
O=C(CCCN1C(=O)/C(=C/c2ccc(F)cc2)SC1=S)NCCCn1ccnc1,25.7,n,n,n,n,n,
C[C@H](O)[C@@H]1C(=O)N2CCc3c([nH]c4c(-c5ccc6c(c5)OCO6)cccc34)[C@@H]2C[C@@H]1N(C)C(=O)Nc1ccccc1,29,n,n,x,x,n,
COc1cc(/C=N/NC(=O)c2ccc(O)cc2)ccc1OCC(=O)Nc1cccc([N+](=O)[O-])c1,30,71,n,n,n,42,ARFGAP1 confirm=75
N#Cc1cn(CC(=O)NCCc2c[nH]c3ccccc23)c2ccccc12,27,n,n,n,n,n,
Cc1ccc2c(=O)cc(C(=O)Nc3ccc(S(=O)(=O)Nc4onc(C)c4C)cc3)oc2c1,n,n,n,n,n,x,
COc1ccc(Sc2nc(-c3ccccn3)ncc2OC)cc1,n,n,n,n,n,x,
COc1cc(NC(=S)Nc2ncccc2C)cc(OC)c1OC,n,n,n,n,n,x,
CC(=O)N1CCc2cc(S(=O)(=O)NCCC(=O)N(C)C3CCCCC3)ccc21,x,x,n,x,x,x,
CCC(=O)Nc1ccc(C(=O)NNC(=O)c2ccc(C)cc2)cc1,n,n,n,n,n,x,
COc1cc(/C=C2/SC(N)=NC2=O)ccc1Oc1ccc([N+](=O)[O-])cc1[N+](=O)[O-],29,n,n,n,n,49,
Clc1cccc(Cl)c1CON/C=N/c1ncnc2sccc12,93,86,n,n,n,67,ARFGAP1 confirm=66
Cc1cc(C)cc(-c2c(C(=O)c3ccccc3)[nH]c(N)c2C(=O)NCCc2c[nH]c3ccccc23)c1,x,x,n,x,x,x,
Fc1ccccc1-c1n[nH]c(=S)n1N=Cc1cccc(OCc2ccccc2)c1,x,x,n,x,x,x,
COc1cc(/C=C2\SC(=Nc3ccccc3)N(Cc3ccco3)C2=O)ccc1OC(C)C(=O)O (stereo unspecified),n,n,n,n,n,x,
COc1ccccc1CN(C)CC(=O)Nc1ccccc1-c1ccccc1,n,n,n,n,n,x,
COc1ccc(/C=N/Nc2cc(C)nc3ccc(OC)cc23)c(OC)c1,43,33,n,n,n,93,ARFGAP1 confirm=93
Oc1cccc(Nc2nc(-c3ccccc3)nc3ccccc23)c1,26.8,n,n,n,n,28.1,
O=C(Nc1ccc(Cn2cccn2)cc1)c1ccc(COc2cccc(Br)c2)cc1,29.0,n,n,n,n,n,
COCCCNC(=S)N1CCN(c2nc(-c3ccc(F)cc3)cs2)CC1,n,n,n,n,n,x,
C[C@@H]1CC2=C(C(=O)OC(C)(C)O2)[C@H](c2ccc(Cl)cc2)O1,26,n,n,x,x,n,
COc1ccc(C2CC(=O)C(c3ccc(C(F)(F)F)cc3)=CN2Cc2ccccc2)cc1 (stereo unspecified),n,n,n,x,x,x,
COc1cccc(-c2nc(N3CCC(C)CC3)c3ccccc3n2)c1O,n,n,n,n,n,x,
